From ChEMBL document CHEMBL4033779 (J Med Chem, 2018)
Values after ≈ are worked out from the molar mass of the structure shown.

What was measured:
[1] = test system: Human immunodeficiency virus 1; assay: Inhibition of [3H]BMS-488043 binding to HIV-1 isolate JRFL gp120 assessed as dissociation half life incubated for 60 mins followed by CD4 addition by scintillation counting method
[2] = test system: Human immunodeficiency virus 1; assay: Antiviral activity against HIV-1 NL4 - 3 infected in human MT2 cells harboring CXCR4 co-receptor after 4 to 6 days; assay type: functional, cell-based; settings: Human immunodeficiency virus 1, NL4 - 3, MT2
[3] = Dissociation constant, pKa of the compound; assay type: physicochemical
[4] = test system: Human immunodeficiency virus 1; assay: Inhibition of [3H]BMS-488043 binding to HIV-1 isolate JRFL gp120 assessed as association half life after 60 mins by scintillation counting method
[5] = Competitive inhibition of soluble CD4 binding to HIV-1 gp120 after 2 hrs by ELISA; set-up: species or system Human immunodeficiency virus 1
[6] = test system: Human immunodeficiency virus 1; assay: Antiviral activity against HIV-1 89.6 infected in human PM1 cells harboring dual co-receptors after 4 to 6 days by p24 ELISA; assay type: functional, cell-based; settings: Human immunodeficiency virus 1, 89.6, PM1
[7] = test system: Human immunodeficiency virus 1; assay: Antiviral activity against HIV1 infected in human assessed as decrease in viral load in plasma at 800 mg bid measured on day 8; assay type: functional
In short: (§1)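 Eight-day monotherapy in HIV-1-infected subjects: 800 or 1800 mg given BID with a high-fat meal (n = 12 per arm, placebo n = 6). Plasma viral load was measured on day 8 and reported as mean decline in log10 copies/mL.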

[8] = test system: Human immunodeficiency virus 1; assay: Antiviral activity against HIV-1 LAI infected in human MT2 cells harboring CXCR4 co-receptor after 4 to 6 days; assay type: functional, cell-based; settings: Human immunodeficiency virus 1, LAI
[9] = test system: Human immunodeficiency virus 1; assay: Antiviral activity against HIV-1 RF infected in human MT2 cells harboring CXCR4 co-receptor after 4 to 6 days; assay type: functional, cell-based; settings: Human immunodeficiency virus 1, RF
[10] = Protein binding in human plasma; assay type: ADME, cell-free; settings: read-out: PPB (converted)
[11] = test system: Human immunodeficiency virus 1; assay: Antiviral activity against HIV-1 Bal infected in human PM1 cells harboring CCR5 co-receptor after 4 to 6 days by p24 ELISA; assay type: functional, cell-based; settings: Human immunodeficiency virus 1, Bal
[12] = test system: Human immunodeficiency virus 1; assay: Antiviral activity against HIV-1 isolate MN infected in human MT2 cells harboring CXCR4 co-receptor after 4 to 6 days; assay type: functional, cell-based; settings: Human immunodeficiency virus 1, isolate MN
[13] = Half life in human administered as capsule; assay type: ADME; settings: po
[14] = test system: Human immunodeficiency virus 1; assay: Antiviral activity against HIV-1 SF-162 infected in human PM1 cells harboring CCR5 co-receptor after 4 to 6 days by p24 ELISA; assay type: functional, cell-based; settings: Human immunodeficiency virus 1, SF-162
[15] = test system: Human immunodeficiency virus 1; assay: Antiviral activity against HIV-1 3B infected in human MT2 cells harboring CXCR4 co-receptor after 4 to 6 days; assay type: functional, cell-based; settings: Human immunodeficiency virus 1, 3B
[16] = test system: Human immunodeficiency virus 1; assay: Antiviral activity against HIV-1 JR-FL infected in human PM1 cells harboring CCR5 co-receptor after 4 to 6 days by p24 ELISA; assay type: functional, cell-based; settings: Human immunodeficiency virus 1, JR-FL
[17] = Inhibition of [3H]BMS-488043 binding to HIV-1 isolate JRFL gp120 after 60 mins by scintillation counting method; set-up: species or system Human immunodeficiency virus 1
[18] = test system: Human immunodeficiency virus 1; assay: Antiviral activity against HIV1 infected in human assessed as decrease in viral load in plasma at 1800 mg bid measured on day 8; assay type: functional; in short: as §1
[19] = Aqueous solubility of the compound at pH 7.4; assay type: physicochemical
[20] = test system: Human immunodeficiency virus 1; assay: Antiviral activity against HIV-1 F1 by p24 ELISA; assay type: functional; settings: Human immunodeficiency virus 1, F1
[21] = test system: Human immunodeficiency virus 1; assay: Antiviral activity against HIV-1 isolate CRF_BF by p24 ELISA; assay type: functional; settings: Human immunodeficiency virus 1, isolate CRF_BF
[22] = test system: Human immunodeficiency virus 1; assay: Antiviral activity against HIV 1 isolate JRFL by single cycle infectivity assay; assay type: functional; settings: Human immunodeficiency virus 1, isolate JRFL
In short: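 HEK293T producer cells cotransfected with a proviral HIV-1 LAI-Δenv-luc plasmid (firefly luciferase in place of env) and an LTR-driven JR-FL env plasmid. The resulting pseudotyped virions complete only one replication round; infection is read out as luciferase signal.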

[23] = test system: Human immunodeficiency virus 1; assay: Antiviral activity against HIV-1 isolate CRF02_AG by p24 ELISA; assay type: functional; settings: Human immunodeficiency virus 1, isolate CRF02_AG
[24] = Aqueous solubility of the compound at pH 2 to 9; assay type: physicochemical
[25] = test system: Human immunodeficiency virus 1; assay: Antiviral activity against HIV-1 subtype C by p24 ELISA; assay type: functional; settings: Human immunodeficiency virus 1, subtype C
[26] = test system: Human immunodeficiency virus 1; assay: Antiviral activity against HIV-1 isolate CRF01_AE by p24 ELISA; assay type: functional; settings: Human immunodeficiency virus 1, isolate CRF01_AE
[27] = Oral bioavailability in rat dosed as suspension; assay type: ADME, organism-based; settings: in vivo
[28] = test system: Human immunodeficiency virus 1; assay: Antiviral activity against HIV-1 subtype F by p24 ELISA; assay type: functional; settings: Human immunodeficiency virus 1, subtype F
[29] = test system: Human immunodeficiency virus 1; assay: Antiviral activity against HIV-1 subtype B by p24 ELISA; assay type: functional; settings: Human immunodeficiency virus 1, subtype B
[30] = test system: Human immunodeficiency virus 1; assay: Antiviral activity against HIV-1 subtype A by p24 ELISA; assay type: functional; settings: Human immunodeficiency virus 1, subtype A
Homo sapiens [31] = species: Homo sapiens; assay: Half life in human assessed as 1-(4-benzoylpiperazin-1-yl)-2-(4-methoxy-7-(3-methyl-1H-1,2,4-triazol-1-yl)-1H-pyrrolo[2,3-c]pyridin-3-yl)ethane-1,2-dione level; assay type: ADME
[32] = Aqueous solubility of the compound at pH 1.5 to 8.2; assay type: physicochemical
In short: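 Aqueous solubility measured over pH 1.5−8.2 at room temperature.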

Canis familiaris = assay: Oral bioavailability in dog assessed as 1-(4-benzoylpiperazin-1-yl)-2-(4-methoxy-7-(3-methyl-1H-1,2,4-triazol-1-yl)-1H-pyrrolo[2,3-c]pyridin-3-yl)ethane-1,2-dione level; assay type: ADME, organism-based, Canis lupus familiaris; settings: in vivo
Rhesus monkey = assay: Oral bioavailability in monkey assessed as 1-(4-benzoylpiperazin-1-yl)-2-(4-methoxy-7-(3-methyl-1H-1,2,4-triazol-1-yl)-1H-pyrrolo[2,3-c]pyridin-3-yl)ethane-1,2-dione level; assay type: ADME, organism-based, Macaca mulatta; settings: in vivo
Rattus norvegicus = assay: Oral bioavailability in rat assessed as 1-(4-benzoylpiperazin-1-yl)-2-(4-methoxy-7-(3-methyl-1H-1,2,4-triazol-1-yl)-1H-pyrrolo[2,3-c]pyridin-3-yl)ethane-1,2-dione level; assay type: ADME, organism-based; settings: in vivo
[33] = Aqueous solubility of the compound; assay type: physicochemical; settings: buffer
[34] = Oral bioavailability in rat at 1 mg/kg; assay type: ADME, organism-based; settings: in vivo
In short: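 Rat oral dosing at 1 mpk as a nanosuspension.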

[35] = Oral bioavailability in cynomolgus monkey at 10 mg/kg; assay type: ADME, organism-based, Macaca fascicularis; settings: in vivo
In short: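 Oral dose of 10 mpk given as a solution in PEG 400/ethanol.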

Homo sapiens [36] = species: Homo sapiens; assay: Half life in human assessed as 1-(4-benzoylpiperazin-1-yl)-2-(4,7-dimethoxy-1H-pyrrolo[2,3-c]pyridin-3-yl)ethane-1,2-dione level; assay type: ADME
In short: (§2)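 Healthy volunteers received the phosphonooxymethyl prodrug orally over 25 to 800 mg. Plasma levels of the released parent were followed to derive tmax and t1/2.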

Homo sapiens [37] = species: Homo sapiens; assay: Tmax in human assessed as 1-(4-benzoylpiperazin-1-yl)-2-(4,7-dimethoxy-1H-pyrrolo[2,3-c]pyridin-3-yl)ethane-1,2-dione level; assay type: ADME; in short: as §2
[38] = test system: Human immunodeficiency virus 2; assay: Antiviral activity against HIV2; assay type: functional
[39] = test system: Simian immunodeficiency virus; assay: Antiviral activity against SIV; assay type: functional
Cytochrome P450 3A4 = Cytochrome P450 3A4 (Homo sapiens, UniProt P08684); assay: Inhibition of CYP3A4 (unknown origin); assay type: ADME
[40] = Solubility of the compound in acetonitrile; assay type: physicochemical

Chain of Cytochrome P450 3A4 (P08684 whole entry): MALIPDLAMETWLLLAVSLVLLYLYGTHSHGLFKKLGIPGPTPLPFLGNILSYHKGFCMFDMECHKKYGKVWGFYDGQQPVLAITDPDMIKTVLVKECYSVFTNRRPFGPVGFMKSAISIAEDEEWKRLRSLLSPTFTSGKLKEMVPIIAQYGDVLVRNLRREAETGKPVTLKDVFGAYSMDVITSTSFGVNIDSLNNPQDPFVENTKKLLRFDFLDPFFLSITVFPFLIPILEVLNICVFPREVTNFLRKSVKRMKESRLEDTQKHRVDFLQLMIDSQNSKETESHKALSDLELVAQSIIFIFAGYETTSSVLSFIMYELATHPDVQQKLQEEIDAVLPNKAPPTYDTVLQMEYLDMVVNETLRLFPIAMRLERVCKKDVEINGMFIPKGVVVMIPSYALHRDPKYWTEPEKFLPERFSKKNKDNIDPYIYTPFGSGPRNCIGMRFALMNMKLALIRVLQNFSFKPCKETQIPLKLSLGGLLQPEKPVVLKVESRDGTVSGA

COc1ncc(OC)c2c(C(=O)C(=O)N3CCN(C(=O)c4ccccc4)CC3)c[nH]c12
T1/2 [1]: 0.717 h
EC50 [2]: 17.4 nM
pKa [3]: 2.9 to 9.3
T1/2 [4]: 2 to 3 min
IC50 [5]: 87 nM
EC50 [6]: ≥ 871 nM
Activity [7]: 0.72 log10/ml
EC50 [8]: 4.1 nM
EC50 [9]: > 2000 nM
fraction unbound [10]: 0.05
EC50 [11]: 23 nM
EC50 [12]: > 1000 nM
half-life [13]: 10 h
EC50 [14]: 4.7 nM
EC50 [15]: 160 nM
EC50 [16]: 3 nM
Kd [17]: 19.1 nM
Activity [18]: 0.96 log10/ml

O=C(C(=O)N1CCN(C(=O)c2ccccc2)CC1)c1c[nH]c2c(-n3ccnn3)ncc(F)c12
solubility [19]: 7 µg/mL (≈ 15.6 µM)

COc1cnc(-n2cnc(C)n2)c2[nH]cc(C(=O)C(=O)N3CCN(C(=O)c4ccccc4)CC3)c12
T1/2 [1]: 7.63 h
EC50 [20]: 3.75 nM
EC50 [21]: 3.09 nM
EC50 [2]: 2.2 nM
EC50 [22]: 0.14 nM
EC50 [23]: 1.77 nM
solubility [24]: 20 µg/mL (≈ 42.2 µM)
EC50 [25]: 1.14 nM
EC50 [26]: > 100 nM
EC50 [6]: 57.6 nM
EC50 [8]: 0.7 nM
EC50 [9]: > 2000 nM
bioavailability [27]: 52%
EC50 [11]: 1.7 nM
EC50 [14]: 0.5 nM
EC50 [28]: 0.1 nM
EC50 [16]: 0.4 nM
EC50 [29]: 0.34 nM
EC50 [30]: 2.24 nM

COc1cnc(-n2cnc(C)n2)c2c1c(C(=O)C(=O)N1CCN(C(=O)c3ccccc3)CC1)cn2COP(=O)(O)O.NC(CO)(CO)CO [FOSTEMSAVIR TROMETHAMINE]
t1/2 (Homo sapiens [31]): 1.5 h
solubility [32]: > 11000 µg/mL
bioavailability (Canis familiaris): 80 to 122%
Activity [7]: <1 log10/ml
bioavailability (Rhesus monkey): 80 to 122%
bioavailability (Rattus norvegicus): 80 to 122%

COc1cnc(-n2cc(C)cn2)c2[nH]cc(C(=O)C(=O)N3CCN(C(=O)c4ccccc4)CC3)c12
EC50 [22]: 0.41 nM

O=C(C(=O)N1CCN(C(=O)c2ccccc2)CC1)c1c[nH]c2c(-c3ncon3)ncc(F)c12
EC50 [22]: 1.3 nM

O=C(C(=O)N1CCN(C(=O)c2ccccc2)CC1)c1c[nH]c2cccc(F)c12
solubility [33]: 5 µg/mL (≈ 13.2 µM)
bioavailability [34]: 4%
bioavailability [35]: 100%

COc1cnc(OC)c2c1c(C(=O)C(=O)N1CCN(C(=O)c3ccccc3)CC1)cn2COP(=O)(O)O.NCCCC[C@H](N)C(=O)O
t1/2 (Homo sapiens [36]): 1.5 h
Tmax (Homo sapiens [37]): 0.5 to 1 h

O=C(C(=O)N1CCN(C(=O)c2ccccc2)CC1)c1c[nH]c2ccccc12
EC50 [38]: > 200000 nM
EC50 [39]: > 200000 nM

COc1ccnc2[nH]cc(C(=O)C(=O)N3CCN(C(=O)c4ccccc4)C[C@H]3C)c12
pKa [3]: 2.9 to 9.6
IC50 [5]: 100 nM
fraction unbound [10]: 0.27

COc1cnc(-n2ccc(C)n2)c2[nH]cc(C(=O)C(=O)N3CCN(C(=O)c4ccccc4)CC3)c12
EC50 [22]: 0.11 nM

COc1cnc(-n2cncn2)c2[nH]cc(C(=O)C(=O)N3CCN(C(=O)c4ccccc4)CC3)c12
EC50 [22]: 0.21 nM
IC50 (Cytochrome P450 3A4): 1000 nM

COc1cnc(-n2ccnn2)c2[nH]cc(C(=O)C(=O)N3CCN(C(=O)c4ccccc4)CC3)c12
EC50 [22]: 0.78 nM

COc1cnc(Br)c2[nH]cc(C(=O)C(=O)N3CCN(C(=O)c4ccccc4)CC3)c12
solubility [40]: < 500 µg/mL
